Read-outs that look alike come from different tables or passages of the source. Values belong to the compound of their own block, whether it stands above or below them.
Tests used:
H4IIE cells [1] = type: cell-based; details: 24 hr
P-glycoprotein (PgP) = assay: P-glycoprotein; type: cell-based, rat; details: H4IIE cells, MTT, 24 hr, single exposure concentration (20 or 50 μM), without CSA
H4IIE cells [2] = assay: CeeTox analysis composite; type: cell-based, rat; details: H4IIE cells, 24 hr
S. typhimurium TA989 = assay: Ames test for mutagenicity, frame-shift strain; type: cell-based; details: first TA98 column; for TA98+S9: with S9, up to 10 μM; for TA98−S9: without S9, up to 10 μM
CYP2C9 = CYP2C9 (Homo sapiens, UniProt P11712); assay: Cloe Screen Cytochrome P450 Inhibition assay; type: in vitro ADME
CYP3A4 = CYP3A4 (Homo sapiens, UniProt P08684); assay: Cloe Screen Cytochrome P450 Inhibition assay; type: in vitro ADME
CYP2D6 = CYP2D6 (Homo sapiens, UniProt P10635); assay: Cloe Screen Cytochrome P450 Inhibition assay; type: in vitro ADME
How it was run: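 Run blinded. […] Metabolite formation was monitored by LC-MS/MS. IC50 was calculated from the decrease in metabolite formation relative to vehicle control. Quinidine served as positive control inhibitor.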

CYP2C19 = CYP2C19 (Homo sapiens, UniProt P33261); assay: Cloe Screen Cytochrome P450 Inhibition assay; type: in vitro ADME
H4IIE cells [3] = assay: CeeTox cellular ATP content; details: 24 hr
H4IIE cells [4] = assay: CeeTox cell mass; details: 24 hr
H4IIE cells [5] = assay: CeeTox membrane toxicity; details: 24 hr, α-GST leakage
[6] = system: Intracellular glutathione (GSH); assay: CeeTox intracellular glutathione; details: H4IIE cells
8-Isoprostane (8-ISO) = assay: CeeTox lipid peroxidation measured as 8-isoprostane; details: H4IIE cells, 8-ISO score
Caspase 3 = assay: CeeTox apoptosis; type: cell-based, rat; details: H4IIE cells
CYP1A2 = molecular target: T1, CYP1A2 (Homo sapiens, UniProt P05177); assay: Cloe Screen Cytochrome P450 Inhibition assay; type: in vitro ADME
T1 sequence (P05177 1-516): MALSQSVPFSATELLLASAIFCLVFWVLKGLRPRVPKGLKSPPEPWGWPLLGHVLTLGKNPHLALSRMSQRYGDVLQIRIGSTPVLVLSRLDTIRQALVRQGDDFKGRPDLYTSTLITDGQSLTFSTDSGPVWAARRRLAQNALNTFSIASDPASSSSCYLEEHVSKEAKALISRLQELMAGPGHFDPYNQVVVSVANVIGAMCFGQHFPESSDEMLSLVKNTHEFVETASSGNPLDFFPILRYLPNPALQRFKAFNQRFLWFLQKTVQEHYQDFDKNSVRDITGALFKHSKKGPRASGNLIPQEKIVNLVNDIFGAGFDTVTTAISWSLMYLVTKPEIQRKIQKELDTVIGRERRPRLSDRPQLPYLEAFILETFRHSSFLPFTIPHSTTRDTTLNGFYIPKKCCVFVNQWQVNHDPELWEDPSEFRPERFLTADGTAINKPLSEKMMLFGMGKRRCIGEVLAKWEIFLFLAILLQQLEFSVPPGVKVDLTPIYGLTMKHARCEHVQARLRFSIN

MDR1-MDCK cells = assay: BBB penetration; type: in vitro ADME, canine; details: classification from Papp A→B and efflux
How it was run: (§1)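 MDCK cells transfected with human MDR1 (P-gp) were grown to a confluent monolayer over 4 days. Test compound was added apically, and A→B transport was followed over 60 min; B→A transport was also measured. Compound on each side was quantified by GC/MS. Papp was calculated for both directions, and efflux ratio = Papp B→A/Papp A→B. High BBB potential: Papp A→B ≥3.0×10⁻⁶ cm/s and efflux <3.0.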

P-glycoprotein (MDR1) = assay: BBB penetration; type: in vitro ADME, canine; details: dog, MDCK-MDR1
How it was run: as §1

HT22 cells = assay: In vitro ischemia assay; type: cell-based; details: Mus musculus, HT-22, read-out: HT22 EC50 (nM)
How it was run: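 Mouse HT22 hippocampal cells were grown in DMEM with 10 % FCS and seeded at 5×10^3 cells/well. Next day, medium was changed to DMEM with 7.5 % dialyzed FCS, and cells were exposed to 20 µM iodoacetic acid with or without varying test compound concentrations for 2 h. Medium was then replaced with compound-containing medium without IAA for 20 h. Viability was read by MTT (5 µg/ml, 4 h, 37 °C), solubilized in DMF/SDS pH 4.7, A570.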

mouse cortical neurons = assay: Cortical neuron glutamate excitotoxicity neuroprotection assay; type: cell-based; details: tested at 0.1 μM

Chain of CYP3A4 (P08684 2-503): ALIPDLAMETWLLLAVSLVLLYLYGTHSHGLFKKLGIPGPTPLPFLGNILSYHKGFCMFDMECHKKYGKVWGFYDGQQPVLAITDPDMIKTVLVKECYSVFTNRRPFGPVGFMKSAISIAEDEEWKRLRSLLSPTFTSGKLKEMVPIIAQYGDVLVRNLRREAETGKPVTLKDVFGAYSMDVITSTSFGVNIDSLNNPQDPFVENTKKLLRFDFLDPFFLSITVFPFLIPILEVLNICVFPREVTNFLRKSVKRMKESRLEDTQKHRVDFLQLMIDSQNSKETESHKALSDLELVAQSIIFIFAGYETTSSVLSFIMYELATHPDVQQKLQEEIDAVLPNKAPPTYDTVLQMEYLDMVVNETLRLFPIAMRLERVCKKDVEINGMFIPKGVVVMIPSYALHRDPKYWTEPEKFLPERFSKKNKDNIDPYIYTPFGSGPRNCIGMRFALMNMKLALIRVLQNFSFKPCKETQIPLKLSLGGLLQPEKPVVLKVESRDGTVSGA
Chain of CYP2C19 (P33261 whole entry): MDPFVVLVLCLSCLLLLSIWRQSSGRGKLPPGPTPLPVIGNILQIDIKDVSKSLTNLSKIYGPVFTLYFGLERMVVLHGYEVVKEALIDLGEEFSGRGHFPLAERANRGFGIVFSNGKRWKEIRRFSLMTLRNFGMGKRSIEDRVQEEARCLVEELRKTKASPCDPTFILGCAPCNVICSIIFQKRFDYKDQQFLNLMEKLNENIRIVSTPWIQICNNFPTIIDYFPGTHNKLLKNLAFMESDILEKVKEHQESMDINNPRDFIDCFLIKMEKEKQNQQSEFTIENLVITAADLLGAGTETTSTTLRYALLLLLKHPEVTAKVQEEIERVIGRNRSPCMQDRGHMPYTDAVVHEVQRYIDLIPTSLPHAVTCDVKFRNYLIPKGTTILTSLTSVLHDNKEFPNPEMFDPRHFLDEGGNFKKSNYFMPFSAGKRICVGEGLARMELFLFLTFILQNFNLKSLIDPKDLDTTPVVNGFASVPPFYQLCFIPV
Chain of CYP2C9 (P11712 whole entry): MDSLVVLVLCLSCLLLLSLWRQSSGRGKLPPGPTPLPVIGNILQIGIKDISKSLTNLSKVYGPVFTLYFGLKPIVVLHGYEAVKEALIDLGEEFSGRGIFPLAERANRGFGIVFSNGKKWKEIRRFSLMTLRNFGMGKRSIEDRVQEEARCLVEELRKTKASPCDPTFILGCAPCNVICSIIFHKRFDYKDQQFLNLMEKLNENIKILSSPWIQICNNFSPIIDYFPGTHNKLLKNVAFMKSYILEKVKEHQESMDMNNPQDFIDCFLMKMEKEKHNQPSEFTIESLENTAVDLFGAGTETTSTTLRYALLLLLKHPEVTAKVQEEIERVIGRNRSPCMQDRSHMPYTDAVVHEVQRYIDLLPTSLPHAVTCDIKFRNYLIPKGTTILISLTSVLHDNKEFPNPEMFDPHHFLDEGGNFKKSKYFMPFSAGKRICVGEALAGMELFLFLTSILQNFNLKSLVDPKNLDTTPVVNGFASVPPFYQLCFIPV
Chain of CYP2D6 (P10635 whole entry): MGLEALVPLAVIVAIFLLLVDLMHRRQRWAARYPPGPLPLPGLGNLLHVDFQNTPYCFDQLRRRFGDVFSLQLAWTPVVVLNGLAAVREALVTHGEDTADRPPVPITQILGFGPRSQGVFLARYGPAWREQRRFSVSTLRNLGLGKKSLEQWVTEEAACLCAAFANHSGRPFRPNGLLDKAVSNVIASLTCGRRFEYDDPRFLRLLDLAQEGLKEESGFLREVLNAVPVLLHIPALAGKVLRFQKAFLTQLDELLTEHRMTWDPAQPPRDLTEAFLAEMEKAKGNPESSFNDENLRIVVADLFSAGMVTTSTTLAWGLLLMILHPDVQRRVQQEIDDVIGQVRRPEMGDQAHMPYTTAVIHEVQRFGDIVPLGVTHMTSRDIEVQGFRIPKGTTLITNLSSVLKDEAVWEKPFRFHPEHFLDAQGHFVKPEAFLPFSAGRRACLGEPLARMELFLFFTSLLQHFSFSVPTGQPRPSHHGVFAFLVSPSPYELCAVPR

Compound: O=c1c(O)c(-c2ccc(O)c(O)c2)oc2c1ccc1ccccc12 [CSMC-6, 3,3',4'-trihydroxy alpha-naphthoflavone]
MTT TC50 (H4IIE cells [1]): 71 µM
% Control(Compound) (P-glycoprotein (PgP)): 68.3 % Control
minimum TC50 (H4IIE cells [2]; lowest of the CeeTox endpoints): 71 µM
TC50 for all general toxicity measures (range over endpoints) (H4IIE cells [2]; range across CeeTox endpoints): 71 to 282 µM
TA98+S9 (S. typhimurium TA989): Negative (Not mutagenic < 10 μM (NEGATIVE))
TA98−S9 (S. typhimurium TA989): Negative (Not mutagenic < 10 μM (NEGATIVE))
IC50 (CYP2C9; read-out: CYP2C9 IC50, human liver microsomes, substrate Tolbutamide): > 10 µM
IC50 (CYP3A4; read-out: CYP3A4 IC50, human liver microsomes, substrate head: Mephenytoin): > 10 µM
IC50 (CYP2D6; read-out: CYP2D6 IC50, human liver microsomes, substrate DextroM): > 10 µM
IC50 (CYP2C19; read-out: CYP2C19 IC50, human liver microsomes, substrate head: Midazolam): > 10 µM
ATP TC50 (H4IIE cells [3]): 81 µM
Cell Mass TC50 (H4IIE cells [4]): 80 µM
MemTox TC50 (H4IIE cells [5]): 282 µM
Total GSH TC50 [6]: 87 µM
Membrane Lipid Peroxidation (8-Isoprostane (8-ISO)): 0

Compound: CCCc1ccc2oc(-c3ccc(O)c(O)c3)c(O)c(=O)c2c1 [CSMC-13, 6-propyl-3,3',4'-trihydroxy flavone]
MTT TC50 (H4IIE cells [1]): 83 µM
Caspase 3 Activity (Index/Dose): dose (Caspase 3; dose at which the index was seen): 100
Caspase 3 Activity (Index/Dose): index (Caspase 3; index of RFU): 1 (0–200 = 1)
% Control(Compound) (P-glycoprotein (PgP)): 87.9 % Control
TA98+S9 (S. typhimurium TA989): Negative (Not mutagenic < 10 μM (NEGATIVE))
TA98−S9 (S. typhimurium TA989): Negative (Not mutagenic < 10 μM (NEGATIVE))
IC50 (CYP1A2): > 25 µM
IC50 (CYP2C9): > 10 µM
IC50 (CYP3A4): > 10 µM
IC50 (CYP2D6): > 10 µM
IC50 (CYP2C19): > 10 µM
BBB Potential (MDR1-MDCK cells): low
Papp A→B at 60 min (P-glycoprotein (MDR1)): 0.1 ×10⁻⁶ cm/s
efflux ratio at 60 min (P-glycoprotein (MDR1)): 1
ATP TC50 (H4IIE cells [3]): 58 µM
Cell Mass TC50 (H4IIE cells [4]): 78 µM
MemTox TC50 (H4IIE cells [5]): >300 µM
Total GSH TC50 [6]: 252 µM
Membrane Lipid Peroxidation (8-Isoprostane (8-ISO)): 2 (2 = Concentration related increase with maximum values ≥ 15 pg/mL)

EC50 (HT22 cells): 4000 nM
BBB Potential (MDR1-MDCK cells): low
Papp A→B at 60 min (P-glycoprotein (MDR1)): 2.96 ×10⁻⁶ cm/s
efflux ratio at 60 min (P-glycoprotein (MDR1)): 0.7
Compound: O=c1c(O)c(-c2ccc(O)c(O)c2)oc2cc(O)ccc12 [Fisetin, 3,3',4',7-tetrahydroxyflavone, reference compound]
Neuroprotection of mouse cortical neurons against glutamate (mouse cortical neurons): did not confer neuroprotection
